Assay results: ChEMBL document CHEMBL4049390, “Combination of amino acid/dipeptide with ligustrazine-betulinic acid as antitumor agents” (Eur J Med Chem, 2017)
Activity calls are given as the source filed them. No cut-off for these calls is given here.

What was measured:
HepG2 [1] = test: Induction of apoptosis in human HepG2 cells assessed as late apoptotic cells at 4 uM after 72 hrs by Annexin-V-FITC/propidium iodide staining based flow cytometry (reference value: 2.6%); assay type: functional
HepG2 [2] = test: Potency index, ratio of cisplatin IC50 to compound IC50 for human HepG2 cells; assay type: functional
Method in brief: (§1)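 Ratios were calculated from MTT IC50 values (72 h exposure, A490 read-out, n = 3). Potency index = cisplatin IC50 / compound IC50. Therapeutic index = MDCK IC50 / tumour-line IC50.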

HepG2 [3] = test: Induction of apoptosis in human HepG2 cells assessed as increase in intracellular calcium level by measuring mean fluorescence intensity at 3 uM after 72 hrs by Fluo-3AM dye based flow cytometry (reference value: 1992); assay type: functional
Method in brief: (§2)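 HepG2 cells at 1×10^5 cells/well were grown 24 h, then treated with compound for 72 h. Cells were harvested, washed in cold PBS and resuspended in HBSS containing 10 µM Fluo-3 AM for 30 min at 37 °C in the dark. Flow cytometry used 488 nm excitation; the read-out was mean fluorescence intensity against an untreated control.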

HepG2 [4] = test: Induction of apoptosis in human HepG2 cells assessed as viable cells at 3 uM after 72 hrs by Annexin-V-FITC/propidium iodide staining based flow cytometry (reference value: 93.2%); assay type: functional; conditions: HepG2, 72 h, read-out: Activity
HepG2 [5] = test: Induction of apoptosis in human HepG2 cells assessed as increase in intracellular calcium level by measuring mean fluorescence intensity after 72 hrs by Fluo-3AM dye based flow cytometry; assay type: functional, cell-based
Method in brief: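 Intracellular Ca2+: HepG2 cells (1×10^5/well, 6-well) were grown 24 h, then treated at 2, 3 or 4 µM for 72 h. Cells were harvested, washed in cold PBS and resuspended in HBSS with 10 µM Fluo-3AM for 30 min at 37 °C in the dark. Flow cytometry used 488 nm excitation; the read-out is mean fluorescence intensity.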

HeLa = test: Potency index, ratio of cisplatin IC50 to compound IC50 for human HeLa cells; assay type: functional; method in brief: as §1
HepG2 [6] = test: Antiproliferative activity against human HepG2 cells after 72 hrs by MTT assay; assay type: functional, cell-based; conditions: HepG2, 72 h
Method in brief: (§3)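 MTT assay. Log-phase cells were seeded at 3×10^3 cells/well and left overnight, then exposed to serial dilutions of compound (DMSO solutions) for 72 h in RPMI 1640 with 10% heat-inactivated FBS at 37 °C, 5% CO2. MTT (5 mg/mL, 20 µL) was added for 4 h at 37 °C and the formazan dissolved in DMSO. A490 was read. % inhibition = (1 − sample OD/control OD)×100; IC50 is the 50% growth-inhibition concentration. Triplicates, n = 3 independent experiments.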

HepG2 [7] = test: Induction of apoptosis in human HepG2 cells assessed as necrotic cells at 3 uM after 72 hrs by Annexin-V-FITC/propidium iodide staining based flow cytometry (reference value: 0.5%); assay type: functional
HepG2 [8] = test: Induction of apoptosis in human HepG2 cells assessed as viable cells at 4 uM after 72 hrs by Annexin-V-FITC/propidium iodide staining based flow cytometry (reference value: 93.2%); assay type: functional; conditions: HepG2, 72 h, read-out: Activity
MDCK = test: Antiproliferative activity against MDCK cells after 72 hrs by MTT assay; assay type: cell-based; conditions: Canis lupus familiaris; method in brief: as §3
HepG2 [9] = test: Induction of apoptosis in human HepG2 cells assessed as cell shrinkage at 1.5 uM after 72 hrs by Giemsa staining based fluorescent microscopic method; assay type: functional
Method in brief: (§4)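 HepG2 cells were seeded at 4×10^3 cells/well in 6-well plates overnight, then treated at 1.5, 3 or 6 µM for 72 h. Cells were washed in PBS, fixed in cold methanol, stained with 6% Giemsa for 5 min, rinsed with water and dried. Morphology was examined microscopically at 200×, with apoptotic cells marked in representative fields.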

HepG2 [10] = test: Induction of apoptosis in human HepG2 cells assessed as late apoptotic cells at 3 uM after 72 hrs by Annexin-V-FITC/propidium iodide staining based flow cytometry (reference value: 2.6%); assay type: functional
HepG2 [11] = test: Induction of apoptosis in human HepG2 cells assessed as disruption of mitochondrial membrane potential by measuring mean fluorescence intensity after 72 hrs by Rh123 staining based flow cytometry; assay type: functional, cell-based
Method in brief: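 Mitochondrial potential: HepG2 cells (1×10^5/well, 6-well) were grown 24 h, then exposed at 2, 3 or 4 µM for 72 h. Cells were trypsinised, washed in cold PBS and loaded with 10 µg/mL rhodamine 123 for 30 min at 37 °C. After washing, flow cytometry was run (ex 488/em 530 nm); the read-out is mean fluorescence intensity.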

A549 = test: Potency index, ratio of cisplatin IC50 to compound IC50 for human A549 cells; assay type: functional; method in brief: as §1
HepG2 [12] = test: Induction of apoptosis in human HepG2 cells assessed as necrotic cells at 2 uM after 72 hrs by Annexin-V-FITC/propidium iodide staining based flow cytometry (reference value: 0.5%); assay type: functional
HT-29 [13] = test: Antiproliferative activity against human HT-29 cells after 72 hrs by MTT assay; assay type: functional, cell-based; conditions: HT-29, 72 h; method in brief: as §3
HepG2 [14] = test: Induction of apoptosis in human HepG2 cells assessed as disruption of mitochondrial membrane potential by measuring mean fluorescence intensity at 3 uM after 72 hrs by Rh123 staining based flow cytometry (reference value: 26410); assay type: functional
HepG2 [15] = test: Induction of apoptosis in human HepG2 cells assessed as chromatin margination at 1.5 uM after 72 hrs by Giemsa staining based fluorescent microscopic method; assay type: functional, cell-based; method in brief: as §4
HT-29 [16] = test: Potency index, ratio of cisplatin IC50 to compound IC50 for human HT-29 cells; assay type: functional; method in brief: as §1
HepG2 [17] = test: Induction of apoptosis in human HepG2 cells assessed as necrotic cells at 4 uM after 72 hrs by Annexin-V-FITC/propidium iodide staining based flow cytometry (reference value: 0.5%); assay type: functional
BGC-823 [18] = test: Antiproliferative activity against human BGC823 cells after 72 hrs by MTT assay; assay type: functional, cell-based; conditions: BGC-823, 72 h; method in brief: as §3
HepG2 [19] = test: Induction of apoptosis in human HepG2 cells assessed as nuclear condensation after 72 hrs by DAPI staining based fluorescent microscopic method; assay type: functional, cell-based
Method in brief: (§5)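 HepG2 cells were plated at 4×10^3 cells/well in six-well plates and grown 12 h, then treated at 1.5, 3 or 6 µM for 72 h. Cells were washed in PBS, fixed in 4% paraformaldehyde and stained with 1 mg/mL DAPI for 1 min in the dark. Nuclei were viewed by fluorescence microscopy at 200×.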

HepG2 [20] = test: Induction of apoptosis in human HepG2 cells assessed as early apoptotic cells at 2 uM after 72 hrs by Annexin-V-FITC/propidium iodide staining based flow cytometry (reference value: 3.7%); assay type: functional
HepG2 [21] = test: Induction of apoptosis in human HepG2 cells assessed as nuclear fragmentation after 72 hrs by DAPI staining based fluorescent microscopic method; assay type: functional, cell-based; method in brief: as §5
BGC-823 [22] = test: Potency index, ratio of cisplatin IC50 to compound IC50 for human BGC823 cells; assay type: functional; method in brief: as §1
HepG2 [23] = test: Induction of apoptosis in human HepG2 cells assessed as increase in intracellular calcium level by measuring mean fluorescence intensity at 2 uM after 72 hrs by Fluo-3AM dye based flow cytometry (reference value: 1992); assay type: functional; method in brief: as §2
HepG2 [24] = test: Induction of apoptosis in human HepG2 cells assessed as nuclear fragmentation at 1.5 to 6 uM after 72 hrs by Giemsa staining based fluorescent microscopic method; assay type: functional, cell-based; method in brief: as §4

Structure (SMILES): C=C(C)[C@@H]1CC[C@]2(C(=O)OCc3nc(C)c(C)nc3C)CC[C@]3(C)[C@H](CC[C@@H]4[C@@]5(C)CC[C@H](OC(=O)[C@H](C)NC(=O)CNC)C(C)(C)[C@@H]5CC[C@]43C)[C@@H]12
- Activity (HepG2 [1]): 6.9%
- Ratio IC50 (HepG2 [2]): 2
- Flu intensity (HepG2 [3]): 3760
- viability at 3 µM (HepG2 [4]): 81%
- Activity (HepG2 [5]): Dose-dependent effect
- Ratio IC50 (HeLa): 2
- IC50 (HepG2 [6]): 3.09 µM
- Activity (HepG2 [7]): 1.2%
- viability at 4 µM (HepG2 [8]): 62.2%
- IC50 (MDCK): 10.8 µM
- Activity (HepG2 [9]): Active
- Activity (HepG2 [10]): 6.5%
- Activity (HepG2 [11]): Dose-dependent effect
- Ratio IC50 (A549): 2
- Activity (HepG2 [12]): 1.1%
- IC50 (HT-29 [13]): 1.7 µM
- Flu intensity (HepG2 [14]): 5411
- Activity (HepG2 [15]): Active
- Ratio IC50 (HT-29 [16]): 2
- Activity (HepG2 [17]): 1%
- IC50 (BGC-823 [18]): 1.79 µM
- Activity (HepG2 [19]): Dose-dependent effect
- Activity (HepG2 [20]): 6.1%
- Activity (HepG2 [21]): Dose-dependent effect
- Ratio IC50 (BGC-823 [22]): 2
- Flu intensity (HepG2 [23]): 2743
- Activity (HepG2 [24]): Active
